# Data from ChEMBL document CHEMBL4265907, “Design, synthesis and pharmacological evaluation of N4,N6-disubstituted pyrimidine-4,6-diamine derivatives as potent EGFR inhibitors in non-small cell lung cancer” (Eur J Med Chem, 2018).
# Active and inactive are the calls of the source. The calls are words filed in the database; no cut-off is given here.
# Experiments:
# [1] = Cmax in Sprague-Dawley rat at 30 mg/kg, po by UPLC-MS/MS analysis; type: ADME, organism-based; design: dose 30 mg/kg, route oral; settings: in vivo
# Outline: (§1)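 Four female and four male Sprague-Dawley rats, 200-220 g, fasted 12 h, then given a single oral dose of 30 mg/kg as a 0.5% CMC-Na suspension. Blood sampled at 0.083, 0.25, 0.5, 1, 2, 4, 8 and 24 h, plasma separated by centrifugation at 4000 r/min for 10 min, and analysed by UPLC–MS/MS. Parameters reported as mean ± SD, n=6.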
# A-431 [2] = experiment: Induction of apoptosis in human A431 cells assessed as early apoptotic cells at 500 nM after 48 hrs by Annexin V-FITC/PI staining based flow cytometry (reference value: 3.40%); type: functional
# NCI-H3255 [3] = experiment: Induction of apoptosis in human H3255 cells assessed as early apoptotic cells at 250 nM after 48 hrs by Annexin V-FITC/PI staining based flow cytometry (reference value: 3.22%); type: functional
# [4] = molecular target: T1, Epidermal growth factor receptor (Homo sapiens, UniProt P00533); experiment: Inhibition of EGFR in human A431 cells assessed as decrease in EGF-induced AKT phosphorylation by Western blot method; type: cell-based
# T1 sequence (P00533 whole entry): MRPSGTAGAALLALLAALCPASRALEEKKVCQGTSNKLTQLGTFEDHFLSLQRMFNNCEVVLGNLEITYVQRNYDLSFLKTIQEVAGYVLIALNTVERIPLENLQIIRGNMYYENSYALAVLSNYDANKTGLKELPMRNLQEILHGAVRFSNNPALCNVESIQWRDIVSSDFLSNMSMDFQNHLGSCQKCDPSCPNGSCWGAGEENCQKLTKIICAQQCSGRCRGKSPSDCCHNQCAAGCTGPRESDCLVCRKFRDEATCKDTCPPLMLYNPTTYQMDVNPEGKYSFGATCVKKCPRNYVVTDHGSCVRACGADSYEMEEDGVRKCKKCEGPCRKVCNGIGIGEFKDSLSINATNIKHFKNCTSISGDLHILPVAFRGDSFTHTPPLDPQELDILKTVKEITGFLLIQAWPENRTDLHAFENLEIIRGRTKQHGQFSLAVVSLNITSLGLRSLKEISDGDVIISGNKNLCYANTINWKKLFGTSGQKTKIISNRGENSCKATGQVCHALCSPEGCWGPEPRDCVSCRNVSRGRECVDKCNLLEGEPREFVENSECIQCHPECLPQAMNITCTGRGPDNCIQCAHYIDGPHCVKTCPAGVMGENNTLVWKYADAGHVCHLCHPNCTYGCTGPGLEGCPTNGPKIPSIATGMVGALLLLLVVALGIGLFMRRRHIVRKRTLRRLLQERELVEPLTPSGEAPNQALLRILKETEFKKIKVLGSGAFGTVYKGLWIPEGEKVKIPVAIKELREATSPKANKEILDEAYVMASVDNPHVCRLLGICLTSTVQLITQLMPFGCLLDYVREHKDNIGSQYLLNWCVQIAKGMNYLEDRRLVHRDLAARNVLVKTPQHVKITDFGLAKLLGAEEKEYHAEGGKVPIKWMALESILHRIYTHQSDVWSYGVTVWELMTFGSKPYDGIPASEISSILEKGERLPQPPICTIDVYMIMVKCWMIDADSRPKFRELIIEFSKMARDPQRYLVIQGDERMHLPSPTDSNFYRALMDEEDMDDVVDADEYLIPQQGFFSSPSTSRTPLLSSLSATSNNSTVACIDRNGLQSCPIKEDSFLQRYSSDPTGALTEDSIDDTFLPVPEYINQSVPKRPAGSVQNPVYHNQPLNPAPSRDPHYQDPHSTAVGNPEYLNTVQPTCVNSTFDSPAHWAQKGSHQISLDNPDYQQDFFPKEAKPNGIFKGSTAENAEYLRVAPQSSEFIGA
# Outline: (§2)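 Cell lysates prepared in protein lysis buffer and cleared at 12,000 g for 10 min at 4 °C. 50 μg protein per lane was run on a gel, transferred to PVDF and immunoblotted, with GAPDH as the loading control.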
# Mus musculus [5] = experiment: In vivo inhibition of EGFR phosphorylation in tumor of BALB/C nude mouse xenografted with human PC9 cells at 15 to 30 mg/kg, ip qd administered for 19 days by immunohistochemical analysis; type: functional, organism-based
# HCC827 [6] = experiment: Induction of apoptosis in human HCC827 cells assessed as viable cells at 500 nM after 48 hrs by Annexin V-FITC/PI staining based flow cytometry (reference value: 94.6%); type: functional; settings: HCC827, 48 h, read-out: Activity
# HCC827 [7] = experiment: Induction of apoptosis in human HCC827 cells assessed as viable cells after 48 hrs by Annexin V-FITC/PI staining based flow cytometry; type: functional, cell-based
# PC-9 = experiment: Antitumor activity against human PC9 cells xenografted in BALB/C nude mouse assessed as decrease in tumor volume at 15 to 30 mg/kg, ip qd administered for 19 days measured for 23 days; type: functional, organism-based
# Outline: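 Six-week-old BALB/C-nu mice given 2×10^6 PC-9 cells subcutaneously in the right flank. At tumour size ~0.2-0.4 cm³, randomised, 5 mice/group. Dosed ip daily for 19 days at 15 or 30 mg/kg, vehicle DMSO:Span-80:ddH₂O = 2:1:50; vehicle-treated control group. Tumour volume = (W²×L)/2. Tumours weighed.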
# NCI-H3255 [8] = experiment: Induction of apoptosis in human H3255 cells assessed as late apoptotic cells at 250 nM after 48 hrs by Annexin V-FITC/PI staining based flow cytometry (reference value: 1.77%); type: functional
# NCI-H3255 [9] = experiment: Induction of apoptosis in human H3255 cells assessed as viable cells at 1000 nM after 48 hrs by Annexin V-FITC/PI staining based flow cytometry (reference value: 87.9%); type: functional; settings: NCI-H3255, 48 h, read-out: Activity
# [10] = Half life in Sprague-Dawley rat at 30 mg/kg, po by UPLC-MS/MS analysis; type: ADME, organism-based; settings: in vivo; outline: as §1
# Mus musculus [11] = experiment: In vivo inhibition of EGFR phosphorylation in tumor of BALB/C nude mouse xenografted with human PC9 cells at 15 to 30 mg/kg, ip qd administered for 19 days by immunoblot method; type: functional, organism-based
# A-431 [12] = experiment: Induction of apoptosis in human A431 cells assessed as early apoptotic cells at 250 nM after 48 hrs by Annexin V-FITC/PI staining based flow cytometry (reference value: 3.40%); type: functional
# A-431 [13] = experiment: Induction of apoptosis in human A431 cells assessed as viable cells at 1000 nM after 48 hrs by Annexin V-FITC/PI staining based flow cytometry (reference value: 90.3%); type: functional; settings: A-431, 48 h, read-out: Activity
# NCI-H3255 [14] = experiment: Induction of apoptosis in human H3255 cells assessed as necrotic cells at 1000 nM after 48 hrs by Annexin V-FITC/PI staining based flow cytometry (reference value: 7.06%); type: functional
# NCI-H3255 [15] = experiment: Induction of apoptosis in human H3255 cells assessed as late apoptotic cells at 1000 nM after 48 hrs by Annexin V-FITC/PI staining based flow cytometry (reference value: 1.77%); type: functional
# NCI-H3255 [16] = experiment: Induction of apoptosis in human H3255 cells assessed as late apoptotic cells at 500 nM after 48 hrs by Annexin V-FITC/PI staining based flow cytometry (reference value: 1.77%); type: functional
# NCI-H1975 [17] = experiment: Induction of apoptosis in human NCI-H1975 cells assessed as viable cells at 250 nM after 48 hrs by Annexin V-FITC/PI staining based flow cytometry (reference value: 93.7%); type: functional; settings: NCI-H1975, 48 h, read-out: Activity
# Rattus norvegicus = experiment: Volume of distribution in Sprague-Dawley rat at 30 mg/kg, po by UPLC-MS/MS analysis; type: ADME, organism-based; settings: in vivo
# Outline: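 Sprague-Dawley rats (four female, four male; 200-220 g) were fasted 12 h and given a single oral 30 mg/kg dose as a 0.5% CMC-Na suspension. Blood was drawn at 0.083, 0.25, 0.5, 1, 2, 4, 8 and 24 h and centrifuged at 4000 r/min for 10 min. Samples were quantified by UPLC–MS/MS; parameters are reported for n=6.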
# [18] = AUC (0 to infinity) in Sprague-Dawley rat at 30 mg/kg, po by UPLC-MS/MS analysis; type: ADME, organism-based; design: dose 30 mg/kg, route oral, time infinity; settings: in vivo; outline: as §1
# [19] = MRT (0 to t) in Sprague-Dawley rat at 30 mg/kg, po by UPLC-MS/MS analysis; type: ADME, organism-based; settings: in vivo
# Outline: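 Male and female Sprague-Dawley rats (200–220 g) were fasted 12 h and given a single oral dose of 30 mg/kg as a 0.5% CMC-Na suspension. Blood was sampled at 0.083, 0.25, 0.5, 1, 2, 4, 8 and 24 h and centrifuged at 4000 r/min for 10 min. Plasma was quantified by UPLC–MS/MS.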
# HCC827 [20] = experiment: Induction of apoptosis in human HCC827 cells assessed as necrotic cells at 500 nM after 48 hrs by Annexin V-FITC/PI staining based flow cytometry (reference value: 1.41%); type: functional
# HCC827 [21] = experiment: Induction of apoptosis in human HCC827 cells assessed as necrotic cells at 250 nM after 48 hrs by Annexin V-FITC/PI staining based flow cytometry (reference value: 1.41%); type: functional
# NCI-H3255 [22] = experiment: Induction of apoptosis in human H3255 cells assessed as viable cells after 48 hrs by Annexin V-FITC/PI staining based flow cytometry; type: functional, cell-based
# NCI-H1975 [23] = experiment: Induction of apoptosis in human NCI-H1975 cells assessed as necrotic cells at 1000 nM after 48 hrs by Annexin V-FITC/PI staining based flow cytometry (reference value: 2.31%); type: functional
# [24] = molecular target: T1, Epidermal growth factor receptor; experiment: Inhibition of EGF-induced EGFR autophosphorylation at Y1068 residues in human H3255 cells by Western blot method; type: cell-based; outline: as §2
# A-431 [25] = experiment: Induction of apoptosis in human A431 cells assessed as necrotic cells at 500 nM after 48 hrs by Annexin V-FITC/PI staining based flow cytometry (reference value: 4.16%); type: functional
smiles,measurement,setting,value
COc1cccc(Nc2cc(Nc3cc(OC)ccc3OC)ncn2)c1,Cmax,[1],1060 ng/mL
same,Activity,A-431 [2],15.1%
same,Activity,NCI-H3255 [3],13.3%
same,inhibition,[4],Dose-dependent effect
same,inhibition,Mus musculus [5],Active
same,viability at 0.5 µM,HCC827 [6],61.8%
same,Activity,HCC827 [7],Dose-dependent effect
same,Activity,PC-9,Active
same,Activity,NCI-H3255 [8],3.24%
same,viability at 1 µM,NCI-H3255 [9],65.4%
same,half-life,[10],250 min
same,inhibition,Mus musculus [11],Active
same,Activity,A-431 [12],10.8%
same,viability at 1 µM,A-431 [13],65.3%
same,Activity,NCI-H3255 [14],6.35%
same,Activity,NCI-H3255 [15],10.6%
same,Activity,NCI-H3255 [16],5.35%
same,viability at 0.25 µM,NCI-H1975 [17],56.1%
same,Vd,Rattus norvegicus,0.03 L/kg
same,AUC(0-inf),[18],5820 ng·h/mL
same,MRT last,[19],6.66 h
same,Activity,HCC827 [20],9.2%
same,Activity,HCC827 [21],12.4%
same,Activity,NCI-H3255 [22],Dose-dependent effect
same,Activity,NCI-H1975 [23],7.56%
same,inhibition,[24],Dose-dependent effect
same,Activity,A-431 [25],5.66%
